From ChEMBL document CHEMBL1142321, “Selection of a respiratory syncytial virus fusion inhibitor clinical candidate. 2. Discovery of a morpholinopropylaminobenzimidazole derivative (TMC353121)” (J Med Chem, 2008)

Tests used:
[1] = tested on: Respiratory syncytial virus; experiment: Inhibition of RSV by MTT assay; format: functional, organism-based; details: human respiratory syncytial virus
How it was run: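 HeLaM epithelial-like cells infected with RSV with or without a range of compound concentrations; viability read by MTT after 1 week incubation. OD measured spectrophotometrically and pEC50 derived. Virus, cell and cytotoxicity controls on every plate, reference compounds in every test; runs failing control criteria rejected.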

[2] = Cytotoxicity against human HeLaM cells by MTT assay; format: functional, M-HeLa
[3] = Half life in Sprague-Dawley rat lung; format: ADME, organism-based

| half-life [3] | Structure (SMILES) | EC50 [1] | pCC50 [2] |
| --- | --- | --- | --- |
| – | Cc1cccc(SCc2ccc3nc(NC4CCN(C)CC4)n(Cc4nc(C)ccc4O)c3c2)c1 | 251 nM | 4.4 |
| – | Cc1ccc(O)c(Cn2c(NC3CCN(CCN)CC3)nc3c(C)cccc32)n1 [JNJ 2408068] | 0.251 nM | <4 |
| – | Cc1cccc(CNc2ccc3nc(NC4CCN(C)CC4)n(Cc4nc(C)ccc4O)c3c2)c1 | 15.8 nM | 4.8 |
| – | Cc1ccc(O)c(Cn2c(NC3CCN(CC(N)C(C)C)CC3)nc3c(C)ccnc32)n1 (configuration not stated) | 0.1 nM | 4.3 |
| – | Cc1cc(C)cc(NCc2ccc3nc(NCCc4ccccc4)n(Cc4nc(C)ccc4O)c3c2)c1 | > 100000 nM | 4.4 |
| – | Cc1cc(C)cc(NCc2ccc3nc(NC4CCN(C)CC4)n(Cc4nc(C)ccc4O)c3c2)c1 | 2.51 nM | 4.3 |
| 10.4 h | Cc1cc(C)cc(N(CCCC(N)=O)Cc2ccc3nc(NCCCN4CCOCC4)n(Cc4nc(C)ccc4O)c3c2)c1 | 0.251 nM | 4.7 |
| – | Cc1cc(C)cc(NCc2ccc3nc(NCCCN4CCN(C)CC4)n(Cc4nc(C)ccc4O)c3c2)c1 | 3.98 nM | 5 |
| – | Cc1cccc(C(=O)Nc2ccc3nc(NC4CCN(C)CC4)n(Cc4nc(C)ccc4O)c3c2)c1 | 63.1 nM | 4.3 |
| – | Cc1ccc(O)c(Cn2c(NC3CCN(C)CC3)nc3ccc(CN(CCO)c4ccccc4)cc32)n1 | 3.16 nM | <4 |
| – | Cc1ccc(O)c(Cn2c(NCCCN3CCOCC3)nc3ccc(CNc4ccccc4CCCO)cc32)n1 | 0.251 nM | 4.9 |
| – | Cc1ccc(O)c(Cn2c(NCCCN3CCOCC3)nc3ccc(CN(CCO)c4ccccc4)cc32)n1 | 3.16 nM | 4.3 |
| 13.7 h | Cc1cc(C)cc(NCc2ccc3nc(NCCCN4CCOCC4)n(Cc4nc(C)ccc4O)c3c2)c1 | 1 nM | 5 |
| – | CCCCNc1nc2ccc(CNc3cc(C)cc(C)c3)cc2n1Cc1nc(C)ccc1O | > 100000 nM | 5.1 |
| – | Cc1cccc(CCc2ccc3nc(NC4CCN(C)CC4)n(Cc4nc(C)ccc4O)c3c2)c1 | 20 nM | 5.9 |
